Screening results: PubChem BioAssay, Broad Institute
KDM4C inh: blocks human GASC-1 (KDM4C) demethylase activity. Q9H3R0. inhibition, % at 12.5 µM. 96,000 compounds, 0.15% hits. GST-KDM4C 2-372, H3K9me3 peptide, LANCE TR-FRET;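 active means mean replicate inhibition above about 25%, with at least 55% of replicates also reaching it, limit read from the data, passing the limit was not always enough; inconclusive means only one of those two conditions met; inactive means neither condition met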
Target sequence (Q9H3R0 2-372 limits assumed): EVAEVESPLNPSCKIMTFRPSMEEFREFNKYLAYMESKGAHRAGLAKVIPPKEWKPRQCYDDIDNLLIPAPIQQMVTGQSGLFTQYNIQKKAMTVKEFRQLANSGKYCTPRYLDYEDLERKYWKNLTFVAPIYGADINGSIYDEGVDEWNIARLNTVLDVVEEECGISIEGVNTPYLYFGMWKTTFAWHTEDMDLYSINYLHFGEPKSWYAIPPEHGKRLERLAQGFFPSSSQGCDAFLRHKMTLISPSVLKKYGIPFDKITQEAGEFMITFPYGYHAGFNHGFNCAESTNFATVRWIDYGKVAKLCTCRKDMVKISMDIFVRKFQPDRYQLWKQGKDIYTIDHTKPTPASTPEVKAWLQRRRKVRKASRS
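Test system – GST-tagged GASC-1 (JMJD2C) catalytic fragment, aa 2-372 · Medium – HEPES buffer, pH 7.5, plus ascorbate · Reagent – H3K9me3 peptide with Fe(II)/2OG · Compound – one test concentration per compound · Timing – 30 min reaction, 60 min detection, RT · Technique – TR-FRET with Eu antibody and ULight streptavidin, EDTA stop · Read-out basis – inhibition from TR-FRET ratio decrease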
T cruzi growth-1: T. cruzi proliferation inhibition; AID 624255; 77,000 compounds, 5.9% hits; inhibition, % at 8.34 µM; T. cruzi beta-gal in NIH3T3, GalScreen luminescence, 90 h;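 active means mean inhibition above about 93%, with at least 55% of replicates each passing it, limit read from the data, passing the limit was not always enough; inconclusive means only one of those two conditions holds; inactive means neither condition holds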
Pf Dd2 growth: P. falciparum Dd2 growth inhibition; SYBR Green, 72 h; stronger effect = lower value; activity change, % at 10 µM; 94,000 compounds, 2.3% hits; in the data active means activity change below about -80%; inconclusive means no clear call, values can overlap the other calls
IDH1 mut inh: blocks human IDH1 R132H reductase activity; O75874; diaphorase/resazurin fluorescence, 60 min; inhibition, % at 10 µM; 70,000 compounds, 0.18% hits; in the data active means inhibition above about 34%; inconclusive means no clear call, values can overlap the other calls; inactive means below about 11%
T cruzi growth-2: Trypanosoma cruzi proliferation inhibition | 5,600 compounds, 72% hits | shares compounds with T cruzi growth-1 | inhibition, % at 8.35 µM | T. cruzi beta-gal in NIH3T3, GalScreen luminescence, 90 h;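 active means mean replicate inhibition above about 95% and at least 55% of replicates individually reaching it, limit read from the data; inconclusive means only one of the two criteria is met; inactive means neither criterion is met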
T cruzi growth-3: Trypanosoma cruzi proliferation inhibition; shares compounds with T cruzi growth-1; inhibition, % at 2.09 µM; AID 651740; 5,600 compounds, 21% hits; T. cruzi beta-gal in NIH3T3, GalScreen luminescence, 90 h;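 active means mean inhibition above about 95%, with at least 55% of replicates also reaching it, limit read from the data; inconclusive means meets just one of the two conditions; inactive means meets neither condition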
NIH3T3 tox: NIH/3T3 (mouse) viability loss. AID 651742. 5,600 compounds, 14% hits. cytotoxicity (signal decrease), % at 8.35 µM. shares compounds with T cruzi growth-1. NIH/3T3 viability, CellTiter-Glo ATP luminescence, 90 h;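 active means mean signal decrease across replicates above about 35% based on untreated-well scatter, with enough replicates individually passing, limit read from the data; inconclusive means no rule stated though some were filed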
3T3 cytotox 2: NIH/3T3 (mouse) viability loss | shares compounds with T cruzi growth-1 | NIH/3T3 viability, CellTiter-Glo ATP luminescence, 90 h | inhibition, % at 24.9 µM | 5,600 compounds, 56% hits | AID 651744;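 active means mean loss of cell viability signal at or above a set limit, and enough replicates individually reaching it; inconclusive means meets only the mean limit or only the replicate share; inactive means meets neither condition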
Hits are given with their value; . = inactive; ? = inconclusive; / = no result shown. This is a sample that favours compounds with a hit; in the whole collection about 5.8% have one here.

SMILES	KDM4C inh	T cruzi growth-1	Pf Dd2 growth	IDH1 mut inh	T cruzi growth-2	T cruzi growth-3	NIH3T3 tox	3T3 cytotox 2
C[C@H](CO)N1C[C@H](C)[C@H](CN(C)Cc2ccc(Oc3ccccc3)cc2)Oc2ccc(NC(=O)Nc3ccccc3)cc2C1=O	.	.	.	/	/	/	/	/
O=C(c1ccncc1)N1CCCCN2[C@H](C1)[C@@H](c1ccc(-c3ccccc3)cc1)[C@@H]2CO	.	.	.	/	/	/	/	/
O=C(C[C@@H]1CC[C@@H]2[C@H](COC[C@H](O)CN2C(=O)c2ccncc2)O1)NC1CCC1	.	108	.	/	.	.	.	.
C[C@H]1CN([C@@H](C)CO)S(=O)(=O)c2ccc(-c3ccncc3)cc2O[C@@H]1CN(C)Cc1ccncc1	.	100	.	/	96	97	.	65
C[C@H](CO)N1C[C@H](C)[C@H](CN(C)C(=O)Nc2ccc3c(c2)OCO3)OCCCC[C@H](C)Oc2ccc(NC(=O)Nc3ccc(F)cc3)cc2C1=O	.	104	.	/	108	.	.	.
N#C[C@H]1[C@H](c2ccc(C#Cc3cccc(F)c3)cc2)[C@@H](CO)N1C(=O)C1CCCC1	.	98.8	.	/	.	101.7	.	96.0
COc1ccc(S(=O)(=O)N(C)C[C@@H]2Oc3ccc(NS(=O)(=O)c4ccc(Cl)cc4)cc3C(=O)N([C@H](C)CO)C[C@@H]2C)cc1	.	.	.	.	/	/	/	/
COc1ccccc1-c1cnc2c(c1)C(=O)N([C@@H](C)CO)C[C@@H](C)[C@@H](CN(C)Cc1cccc(F)c1)O2	.	?	.	.	.	.	.	52
CO[C@@H]1CN(C)C(=O)c2ccc(NC(=O)c3ccccc3)cc2OC[C@@H](C)N(C(C)=O)C[C@@H]1C	.	/	.	/	/	/	/	/
Cc1ccc(S(=O)(=O)N[C@@H]2C=C[C@H](CC(=O)NCc3ccccc3F)O[C@@H]2CO)cc1	.	.	.	.	/	/	/	/
CNC[C@H]1OCCCC[C@@H](C)Oc2ccc(NC(=O)Cc3ccccc3)cc2C(=O)N([C@@H](C)CO)C[C@H]1C	.	?	.	/	.	.	.	.
COC(=O)c1cc(NC(=O)CSc2ccccn2)cc(C(=O)OC)c1	/	/	/	.	/	/	/	/
C[C@H]1CN([C@@H](C)CO)C(=O)c2ccccc2-c2ccccc2CO[C@@H]1CN(C)Cc1ccc(C(F)(F)F)cc1	.	/	.	/	/	/	/	/
C[C@@H]1CCCCO[C@@H](CN(C)S(=O)(=O)c2cccs2)[C@H](C)CN([C@H](C)CO)C(=O)c2cc(NC(=O)Nc3ccccc3)ccc2O1	.	112.1	/	/	107.7	.	.	.
C[C@H]1CN([C@@H](C)CO)S(=O)(=O)c2ccc(C#CC3CCCC3)cc2O[C@H]1CN(C)C(=O)c1cccc(F)c1	.	124.0	.	.	.	.	.	103.3
COC(=O)C[C@@H]1C[C@@H]2c3cc(NC(=O)C4CCOCC4)ccc3O[C@@H]2[C@@H](CO)O1	.	.	.	.	/	/	/	/
Cc1ccc(-c2ccc([C@@H]3[C@@H](CO)N4CCCCN(C(=O)c5ccc(F)cc5)C[C@H]34)cc2)cc1	.	104.3	.	/	107.7	.	.	103.7
C[C@@H]1CN([C@@H](C)CO)C(=O)c2cccc(NC(=O)C3CCOCC3)c2O[C@@H]1CN(C)S(C)(=O)=O	.	.	.	.	/	/	/	/
C[C@@H]1CN([C@@H](C)CO)C(=O)c2cc(NC(=O)CCC(F)(F)F)ccc2O[C@@H]1CN(C)Cc1ccc(Cl)c(Cl)c1	.	.	.	.	/	/	/	/
C[C@@H]1CN([C@@H](C)CO)C(=O)c2ccccc2-c2ccccc2CO[C@H]1CN(C)C(=O)Nc1ccnc(N2CCOCC2)c1	.	108.7	.	.	102.2	.	.	.
O=C(C[C@H]1CC[C@@H](NC(=O)Nc2cc(F)ccc2F)[C@H](CO)O1)Nc1ccc(-c2ccccc2)cc1	.	132	.	.	106	.	.	32
COc1ccc(NC(=O)N2C[C@H]3[C@@H](c4ccccc42)[C@@H](CO)N3C(=O)C2CCCC2)cc1	.	.	.	/	/	/	/	/
C[C@@H]1CCCCO[C@H](CN(C)S(=O)(=O)c2cccs2)[C@H](C)CN([C@@H](C)CO)C(=O)c2cc(NC(=O)Nc3ccccc3)ccc2O1	.	98.9	/	/	101.2	.	.	29.5
C[C@@H]1CCCCO[C@H](CN(C)C(=O)Nc2ccc(C(F)(F)F)cc2)[C@@H](C)CN([C@H](C)CO)C(=O)c2cc(NS(=O)(=O)c3ccc(F)cc3)ccc2O1	.	100	.	.	109	.	.	.
COc1ccc(NC(=O)N(C)C[C@@H]2Oc3ccc(NS(=O)(=O)c4ccc(C)cc4)cc3C(=O)N([C@@H](C)CO)C[C@@H]2C)cc1	.	.	.	.	/	/	/	/
SMILES	KDM4C inh	T cruzi growth-1	Pf Dd2 growth	IDH1 mut inh	T cruzi growth-2	T cruzi growth-3	NIH3T3 tox	3T3 cytotox 2
CC(C)NC(=O)N(C)C[C@H]1OCCCC[C@H](C)Oc2ccc(NC(=O)c3ccncc3)cc2C(=O)N([C@@H](C)CO)C[C@H]1C	.	.	.	.	/	/	/	/
N#Cc1cccc(-c2ccc([C@@H]3[C@H]4CN(C(=O)Nc5cccc(F)c5)CCCCN4[C@H]3CO)cc2)c1	.	.	.	/	/	/	/	/
Cc1ccc(S(=O)(=O)N(C)C[C@H]2OCCCC[C@@H](C)Oc3ccc(NS(=O)(=O)c4ccc(F)cc4)cc3C(=O)N([C@H](C)CO)C[C@H]2C)cc1	.	109	.	.	103	?	.	.
O=C(C[C@@H]1CC[C@H]2[C@@H](COC[C@@H](O)CN2S(=O)(=O)c2ccc(Cl)cc2)O1)NCCN1CCCCC1	.	/	.	/	/	/	/	/
CC(C)C#Cc1ccc2c(c1)O[C@H](CN(C)C(=O)C1CCCCC1)[C@@H](C)CN([C@H](C)CO)S2(=O)=O	.	.	.	/	/	/	/	/
CC(C)NC[C@H]1[C@@H](c2ccc(-c3cccc(F)c3)cc2)[C@@H](CO)N1CC1CC1	.	109	.	/	.	.	.	105
CC(C)NC(=O)N(C)C[C@@H]1Oc2cc(C#Cc3ccc(F)cc3)ccc2S(=O)(=O)N([C@@H](C)CO)C[C@@H]1C	.	114	.	.	107	.	.	?
C[C@@H]1CCCCO[C@H](CN(C)C(=O)Nc2ccc(C(F)(F)F)cc2)[C@@H](C)CN([C@H](C)CO)C(=O)c2cc(NC(=O)Nc3ccc(C(F)(F)F)cc3)ccc2O1	.	102.6	.	.	101.4	?	.	.
COc1ccc(NC(=O)Nc2ccc3c(c2)C(=O)N([C@H](C)CO)C[C@H](C)[C@H](CN(C)S(=O)(=O)c2ccc(OC)cc2)OCCCC[C@H](C)O3)cc1	.	?	.	/	104	.	.	.
O=C(C1CCOCC1)N1CC[C@@H]2[C@H]1c1cc(-c3cccc(F)c3)ccc1N[C@@H]2CO	.	.	.	/	/	/	/	/
